Activity calls are given as the source filed them. The calls are words filed in the database; no cut-off is given here.
Tests used:
Type in all cases: functional
Plasmodium falciparum [1] = assay: Antimalarial activity against MRA-150, chloroquine, pyrimethamine, mefloquine-resistant asexual blood stage Plasmodium falciparum Dd2 assessed as rescue at 10 uM after 72 hrs by SYBR green assay in presence of 200 uM IPP
Method in brief: (§1)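 Single-concentration test (10 or 20 μM) run with or without 200 μM IPP on ring-stage Dd2 cultures (1% hematocrit, 1% parasitemia) in human erythrocytes. Incubation was 72 h at 37 °C under reduced O2. Growth was read by SYBR green, with background from uninfected erythrocytes and normalisation to untreated DMSO vehicle controls.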

Plasmodium falciparum [2] = assay: Antimalarial activity against MRA-150, chloroquine, pyrimethamine, mefloquine-resistant asexual blood stage Plasmodium falciparum Dd2 after 72 hrs by SYBR green assay; settings: Dd2, 72 h
Method in brief: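 Dd2 parasites were kept in O-positive human erythrocytes in RPMI 1640 with Albumax I, hypoxanthine and HEPES. Ring-stage cultures (1% hematocrit, 1% parasitemia) were given eight- or ten-point dilutions of 20 to 0.02 μM in 0.1% DMSO for 72 h at 37 °C under low O2. Growth was read by SYBR green, with uninfected-erythrocyte background and normalisation to untreated 0.1% DMSO controls. IC50 came from a four-parameter variable-slope fit, mean of ≥2 independent experiments ± S.D.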

Escherichia coli = assay: Antibacterial activity against Escherichia coli BL21(DE3) after 18 hrs by cell density meter
Method in brief: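 Overnight culture (37 °C, 200 rpm) diluted 100-fold into LB, grown to OD600 ~0.6, then diluted 10,000-fold; mixed 1:1 with compound prediluted in LB at 500, 250 and 125 μM; 5% DMSO final. Incubated 18 h, 37 °C, 200 rpm; growth normalized to untreated inoculum and compared with 5% DMSO vehicle; controls fosmidomycin 100 μM, uninoculated medium; three independent experiments.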

Plasmodium falciparum [3] = assay: Antimalarial activity against MRA-150, chloroquine, pyrimethamine, mefloquine-resistant asexual blood stage Plasmodium falciparum Dd2 assessed as rescue after 72 hrs by SYBR green assay in presence of 200 uM IPP; settings: Dd2, 72 h
Method in brief: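 Ring-stage Dd2 cultures (1% hematocrit, 1% parasitemia, human erythrocytes) were grown with 200 μM IPP and a 10 to 0.02 μM serial dilution for 72 h at 37 °C under reduced O2. Growth was read by SYBR green and normalised to untreated 0.1% DMSO controls. Data are the mean ± S.D. of two or more independent experiments.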

Plasmodium falciparum [4] = assay: Antimalarial activity against MRA-150, chloroquine, pyrimethamine, mefloquine-resistant asexual blood stage Plasmodium falciparum Dd2 assessed as rescue at 2.5 uM after 72 hrs by SYBR green assay in presence of 200 uM IPP
Plasmodium falciparum [5] = assay: Antimalarial activity against MRA-150, chloroquine, pyrimethamine, mefloquine-resistant asexual blood stage Plasmodium falciparum Dd2 at 10000 nM after 72 hrs by SYBR green assay; settings: Dd2, 72 h, read-out: GI; method in brief: as §1
Plasmodium falciparum [6] = assay: Antimalarial activity against MRA-150, chloroquine, pyrimethamine, mefloquine-resistant asexual blood stage Plasmodium falciparum Dd2 at 20000 nM after 72 hrs by SYBR green assay; settings: Dd2, 72 h, read-out: GI; method in brief: as §1
Plasmodium falciparum [7] = assay: Antimalarial activity against MRA-150, chloroquine, pyrimethamine, mefloquine-resistant asexual blood stage Plasmodium falciparum Dd2 assessed as rescue at 20 uM after 72 hrs by SYBR green assay in presence of 200 uM IPP; method in brief: as §1
Plasmodium falciparum [8] = assay: Antimalarial activity against MRA-150, chloroquine, pyrimethamine, mefloquine-resistant asexual blood stage Plasmodium falciparum Dd2 assessed as rescue at 5 uM after 72 hrs by SYBR green assay in presence of 200 uM IPP

CNC(=O)[C@@H]1Cc2c([nH]c3ccccc23)[C@@H](c2ccc(Cl)cc2C)N1
Activity (Plasmodium falciparum [1]): 50% | IC50 (Plasmodium falciparum [2]): 1850 nM

Cc1cc(Cl)ccc1[C@H]1N[C@H](C(=O)O)Cc2c1[nH]c1ccccc21
Activity (Escherichia coli): inactive | IC50 (Plasmodium falciparum [3]): > 10000 nM | Activity (Plasmodium falciparum [4]): 100% | IC50 (Plasmodium falciparum [2]): 700 nM

O=C(O)[C@@H]1Cc2c([nH]c3ccccc23)[C@@H](c2ccc(C(F)(F)F)cc2C(F)(F)F)N1
IC50 (Plasmodium falciparum [2]): > 10000 nM

O=C(O)[C@@H]1Cc2c([nH]c3ccccc23)[C@H](c2ccccc2)N1
IC50 (Plasmodium falciparum [2]): > 10000 nM

O=C(O)C1Cc2c([nH]c3ccccc23)C(c2ccc(Cl)cc2Cl)N1 (stereo not given)
Activity (Plasmodium falciparum [4]): 100% | IC50 (Plasmodium falciparum [2]): 210 nM

COc1ccc([C@H]2N[C@H](C(=O)O)Cc3c2[nH]c2ccccc32)c(OC)c1
IC50 (Plasmodium falciparum [2]): > 20000 nM

O=C(O)[C@@H]1Cc2c([nH]c3ccccc23)[C@@H](c2ccc(Cl)cc2Cl)N1
Activity (Escherichia coli): inactive | IC50 (Plasmodium falciparum [3]): > 10000 nM | Activity (Plasmodium falciparum [4]): 100% | IC50 (Plasmodium falciparum [2]): 250 nM

CNC(=O)[C@@H]1Cc2c([nH]c3ccccc23)[C@@H](c2ccc(F)cc2F)N1
Activity (Escherichia coli): inactive | Activity (Plasmodium falciparum [4]): 100% | IC50 (Plasmodium falciparum [2]): 1200 nM

Cc1ccc([C@H]2N[C@H](C(=O)O)Cc3c2[nH]c2ccccc32)c(Cl)c1
Activity (Escherichia coli): inactive | IC50 (Plasmodium falciparum [3]): > 10000 nM | Activity (Plasmodium falciparum [4]): 100% | IC50 (Plasmodium falciparum [2]): 410 nM

CNC(=O)[C@@H]1Cc2c([nH]c3ccccc23)[C@@H](c2ccc(Cl)cc2Cl)N1
Activity (Escherichia coli): inactive | IC50 (Plasmodium falciparum [3]): > 10000 nM | Activity (Plasmodium falciparum [4]): 100% | IC50 (Plasmodium falciparum [2]): 190 nM

CCCCNC(=O)[C@@H]1Cc2c([nH]c3ccccc23)[C@@H](c2ccc(Cl)cc2Cl)N1
inhibition of growth at 10 µM (Plasmodium falciparum [5]): 80%

CNC(=O)[C@@H]1Cc2c([nH]c3ccccc23)[C@@H](c2ccc(C(F)(F)F)cc2C(F)(F)F)N1
IC50 (Plasmodium falciparum [2]): > 10000 nM

Clc1ccc(C2NCCc3c2[nH]c2ccccc32)c(Cl)c1 (racemic)
IC50 (Plasmodium falciparum [2]): 10000 nM

O=C(O)[C@@H]1Cc2c([nH]c3ccccc23)[C@H](c2ccc(F)cc2F)N1
IC50 (Plasmodium falciparum [2]): > 20000 nM

Cc1ccc([C@H]2N[C@H](C(=O)O)Cc3c2[nH]c2ccccc32)c(C)c1
inhibition of growth at 10 µM (Plasmodium falciparum [5]): 70%

NC(=O)[C@@H]1Cc2c([nH]c3ccccc23)[C@@H](c2ccc(Cl)cc2Cl)N1
Activity (Plasmodium falciparum [1]): 50% | IC50 (Plasmodium falciparum [2]): 1200 nM

COC(=O)[C@@H]1Cc2c([nH]c3ccccc23)[C@@H](c2ccccc2)N1
inhibition of growth at 20 µM (Plasmodium falciparum [6]): 20%

COC(=O)[C@H]1Cc2c([nH]c3ccccc23)[C@H](c2ccc(Cl)cc2Cl)N1
Activity (Plasmodium falciparum [7]): 0% | IC50 (Plasmodium falciparum [2]): 7700 nM

CN1CC(=O)N2[C@H](c3ccc4c(c3)OCO4)c3[nH]c4ccccc4c3C[C@@H]2C1=O [TADALAFIL]
IC50 (Plasmodium falciparum [2]): > 20000 nM

O=C(NC1CCCCC1)[C@@H]1Cc2c([nH]c3ccccc23)[C@@H](c2ccc(Cl)cc2Cl)N1
Activity (Plasmodium falciparum [1]): 0% | IC50 (Plasmodium falciparum [2]): 2830 nM

O=C(O)[C@@H]1Cc2c([nH]c3ccccc23)[C@@H](c2ccccc2Cl)N1
Activity (Plasmodium falciparum [1]): 60% | IC50 (Plasmodium falciparum [2]): 3280 nM

Cc1ccc([C@@H]2N[C@H](C(=O)O)Cc3c2[nH]c2ccccc32)c(Cl)c1
IC50 (Plasmodium falciparum [2]): > 10000 nM

O=C(O)[C@@H]1Cc2c([nH]c3ccccc23)[C@@H](c2ccc(F)cc2F)N1
Activity (Escherichia coli): inactive | IC50 (Plasmodium falciparum [3]): > 10000 nM | Activity (Plasmodium falciparum [8]): 100% | IC50 (Plasmodium falciparum [2]): 780 nM

CNNC(=O)[C@@H]1Cc2c([nH]c3ccccc23)[C@@H](c2ccc(Cl)cc2Cl)N1
Activity (Plasmodium falciparum [1]): 80% | IC50 (Plasmodium falciparum [2]): 1940 nM

O=C(O)[C@H]1Cc2c([nH]c3ccccc23)[C@H](c2ccc(Cl)cc2Cl)N1
IC50 (Plasmodium falciparum [2]): > 10000 nM

O=C(O)[C@@H]1Cc2c([nH]c3ccccc23)[C@@H](c2ccccc2)N1
IC50 (Plasmodium falciparum [2]): > 10000 nM

O=C(O)[C@@H]1Cc2c([nH]c3ccccc23)[C@H](c2ccc(Cl)cc2Cl)N1
IC50 (Plasmodium falciparum [2]): > 10000 nM

O=C(O)[C@@H]1Cc2c([nH]c3ccccc23)[C@@H](c2ccc(Cl)cc2)N1
Activity (Plasmodium falciparum [1]): 50% | IC50 (Plasmodium falciparum [2]): 1170 nM

COc1ccc([C@H]2N[C@H](C(=O)O)Cc3c2[nH]c2ccccc32)cc1OC
IC50 (Plasmodium falciparum [2]): > 20000 nM

O=C(O)[C@H]1Cc2c([nH]c3ccccc23)[C@@H](c2ccc(Cl)cc2Cl)N1
Activity (Plasmodium falciparum [1]): 60% | IC50 (Plasmodium falciparum [2]): 3000 nM

CC(C)NC(=O)[C@@H]1Cc2c([nH]c3ccccc23)[C@@H](c2ccc(Cl)cc2Cl)N1
inhibition of growth at 10 µM (Plasmodium falciparum [5]): 50%

CNC(=O)[C@@H]1Cc2c([nH]c3ccccc23)[C@@H](c2ccc(C)cc2C)N1
inhibition of growth at 10 µM (Plasmodium falciparum [5]): 70%

CNC(=O)[C@@H]1Cc2c([nH]c3ccccc23)[C@@H](c2ccc(C)cc2Cl)N1
Activity (Escherichia coli): inactive | Activity (Plasmodium falciparum [4]): 100% | IC50 (Plasmodium falciparum [2]): 340 nM

Cc1ccc([C@@H]2N[C@H](C(=O)O)Cc3c2[nH]c2ccccc32)c(C)c1
IC50 (Plasmodium falciparum [2]): > 10000 nM

COC(=O)[C@@H]1Cc2c([nH]c3ccccc23)[C@@H](c2ccc(Cl)cc2Cl)N1
Activity (Plasmodium falciparum [7]): 20% | IC50 (Plasmodium falciparum [2]): 6800 nM

O=CN(O)CCCP(=O)(O)O [FOSMIDOMYCIN]
Activity (Plasmodium falciparum [1]): 100%
